Rows were chosen to be rich in hits. Some 3.2% of all compounds tested hit in one or more screens of this group.
GASC-1 inh: inhibitors of human GASC-1 (JMJD2C) demethylase; GST-JMJD2C(1-420) H3K9me3 demethylation, DELFIA europium; Q9H3R0; inhibition, % at 2.35 µM; AID 2099; 330,000 compounds, 0.069% hits;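 active = more than half of a compound's replicate wells show inhibition beyond 50%, single wells judged on their own value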;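 note: signal counts dimethyl H3K9 product captured on neutravidin plate; 0% = median of DMSO wells and 100% = 0.3 times that DMSO median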
SMARCA2 activ: SMARCA2 function activation, primary screen | MG213 cells, MMTV-luciferase reporter, dexamethasone, overnight | activation, % at 9.1 µM | 370,000 compounds, 1% hits; in the data active = activation above about 7.8%;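 note: 0% = vehicle wells and 100% = reference activator wells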
DAX1 inh-1: inhibits human nuclear receptor DAX1; HEK293 Gal4-DAX1 luciferase reporter, luminescence; inhibition, % at 6.75 µM; 340,000 compounds, 0.99% hits;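 active = inhibition above the mean over all tested compounds plus 3 SD, cut at about 4.2% in these data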;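 note: 0% = DAX1-transfected cells with DMSO and 100% = empty-vector control cells with DMSO; inhibition shows as a rise in luminescence from relieved DAX1 repression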
Target sequence (P51843 207-470 limits assumed): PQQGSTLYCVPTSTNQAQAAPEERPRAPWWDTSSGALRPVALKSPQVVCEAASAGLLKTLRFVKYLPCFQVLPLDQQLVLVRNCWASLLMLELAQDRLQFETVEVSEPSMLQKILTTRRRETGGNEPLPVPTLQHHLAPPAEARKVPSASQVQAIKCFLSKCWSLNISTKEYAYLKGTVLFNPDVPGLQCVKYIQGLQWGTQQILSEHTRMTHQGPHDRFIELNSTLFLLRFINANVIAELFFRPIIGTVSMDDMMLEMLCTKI
DAX1 inh-2: blocks DAX1 repression of SF-1 activated StAR promoter. HEK293T StAR-luciferase reporter, SF-1/DAX-1 repression relief. inhibition, % at 6.8 µM. 370,000 compounds, 1.1% hits. AID 652010;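 active = inhibition above the mean over all tested compounds plus 3 SD, cut at about 3.6% in these data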;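 note: 0% = DAX-1 cells with DMSO and 100% = cells lacking DAX-1 with DMSO; higher inhibition means more luminescence from relief of DAX-1 repression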
NR2E3 ag-1: human photoreceptor-specific nuclear receptor agonism; AID 602229; CHO-S Gal4-NCOR/VP16-NR2E3 two-hybrid, luciferase; inhibition of corepressor binding, % at 3.98 µM; 360,000 compounds, 0.35% hits;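 active = inhibition above the mean of all tested compounds plus 3 SD, cut at about 70% in these data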;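 note: 0% = DMSO with NR2E3 transfected cells and 100% = cells lacking NR2E3 construct; higher means lower luciferase signal from less NR2E3 corepressor binding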
Target sequence (Q9Y5X4 whole entry, looked up, the tested form may be a part): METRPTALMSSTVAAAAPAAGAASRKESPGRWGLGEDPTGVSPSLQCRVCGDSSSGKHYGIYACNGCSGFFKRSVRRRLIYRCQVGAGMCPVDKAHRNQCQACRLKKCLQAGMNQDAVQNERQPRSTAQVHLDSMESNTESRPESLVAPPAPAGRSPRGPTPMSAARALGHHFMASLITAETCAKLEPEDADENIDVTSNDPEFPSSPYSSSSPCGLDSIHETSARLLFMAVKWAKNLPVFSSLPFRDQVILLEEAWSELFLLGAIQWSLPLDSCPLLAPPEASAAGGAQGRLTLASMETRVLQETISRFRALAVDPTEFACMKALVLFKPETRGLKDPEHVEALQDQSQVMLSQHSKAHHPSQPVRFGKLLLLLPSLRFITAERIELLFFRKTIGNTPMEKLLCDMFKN
NR2E3 ag-2: NR2E3 (human) agonism. 320,000 compounds, 0.12% hits. GST-NR2E3/biotin-RetCOR TR-FRET, 1536-well. inhibition of corepressor binding, % at 4.78 µM;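 active = percent inhibition above the cutoff of mean plus 3 SD of all tested compounds, set per screening campaign, cut at about 20% in these data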;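 note: 0% = DMSO wells and 100% = biotin wells as full block of FRET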
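Material: NR2E3–RetCOR corepressor complex / Incubation: Compound–protein incubation for 5 h at 4 °C / Dosing: compound at 4.8 µM, single dose / Detection: time-resolved FRET / Benchmarks: high control biotin, low control 0.6% DMSO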
NR2E3 ag confirm: confirmation of human NR2E3 agonists; shares compounds with NR2E3 ag-1; CHO-S mammalian two-hybrid NR2E3-NCOR, luciferase luminescence; inhibition, % at 3.98 µM; 2,300 compounds, 51% hits;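 active = average inhibition above a cutoff equal to the mean inhibition of all tested compounds plus one SD, cut at about 70% in these data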;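 note: 0% = DMSO in NR2E3 cells and 100% = DMSO in cells lacking NR2E3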
GAL4-VP16 luc: reduces GAL4-VP16 reporter signal in NR2E3 counterscreen. inhibition, % at 3.98 µM. 2,300 compounds, 29% hits. shares compounds with NR2E3 ag-1. CHO-S GAL4-VP16 luciferase reporter, luminescence;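 active = mean inhibition above a cutoff equal to the average over all tested compounds plus one standard deviation, cut at about 70% in these data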;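 note: luciferase from a UAS reporter driven by GAL4-VP16 transactivation; 0% = DMSO with VP16-transfected cells and 100% = DMSO with cells lacking VP16; higher means less reporter light so more repression of VP16 activity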
DAX1 conf: confirmation of human DAX1 (NR0B1) inhibitors; shares compounds with DAX1 inh-2; HEK293T StAR-promoter luciferase reporter, SF-1/DAX-1 repression; inhibition, % at 6.8 µM; AID 652134; 2,400 compounds, 87% hits;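 active = inhibition above the average of every tested compound plus 3 SD, cut at about 3.8% in these data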;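 note: 0% = DAX-1 cells with DMSO and 100% = no DAX-1 control cells with DMSO; active compounds raise luminescence by relieving repression of the StAR reporter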
SF1 mutant ctr: counter-screen for DAX1 inhibitors: nonselective inhibitors with SF-1 AF2 mutant; shares compounds with DAX1 inh-2; HEK293 StAR-luciferase, luminescence; inhibition, % at 6.8 µM; 2,400 compounds, 78% hits; AID 652136;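 active = inhibition above the mean of all tested compounds plus 3 SD, cut at about 3% in these data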;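 note: 0% = DAX-1 transfected cells with DMSO and 100% = cells without DAX-1 with DMSO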
SMARCA2 act conf: SMARCA2 activation, confirmation screen; activation, % at 9.1 µM; shares compounds with SMARCA2 activ; MG213 cells, MMTV-luciferase with dexamethasone, luminescence, overnight; MG213 cells expressing E1A, Rb sequestered; DMSO wells 0%, reference activator 100%; 3,500 compounds, 30% hits;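 active = activation above its plate's cutoff, the mean activation of tested wells plus 3 SD, cut at about 7.9% in these data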
GAL4-VP16 Luc: counter-screen for SMARCA2 activators: GAL4-VP16 luciferase reporter activation. shares compounds with SMARCA2 activ. AID 686939. HEK293 GAL4-VP16 pG5luc reporter, luciferase luminescence; scaled: DMSO wells 0%, SAHA wells 100%. activation, % at 9.1 µM. 3,500 compounds, 41% hits;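 active = activation above the solvent-only control well mean plus 3 SD, averaged across control plates, cut at about 5.2% in these data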
* = called active by the depositor; / = no result given; ! = not active in a repeat.

SMILES	GASC-1 inh	SMARCA2 activ	DAX1 inh-1	DAX1 inh-2	NR2E3 ag-1	NR2E3 ag-2	DAX1 conf	SF1 mutant ctr	others
O=C(CSc1nc2ccsc2c(=O)n1CC1CCC(C(=O)O)CC1)c1ccc(Cl)cc1 (stereo not given)	8	-3	0	1	-28	0	/	/
Cc1cc(C(=O)NCc2ccccc2Br)no1	1	9.4*	-1	1	-25	0	/	/	SMARCA2 act conf=1;GAL4-VP16 Luc=1
Cc1ccc(CNS(=O)(=O)c2ccc3c(c2)NC(=O)C(C)S3)cc1 (stereo not given)	9	-4	0	0	53	1	/	/	NR2E3 ag confirm=46;GAL4-VP16 luc=46
Cc1cccc(-c2noc(-c3ccc4c(c3)OCO4)n2)c1	-5	1	-1	4.8*	-105	2	13*	5.0*
COc1ccccc1CNc1nc(NCc2ccc3occc3c2)c2sccc2n1	/	-3	/	-3	69	/	/	/	NR2E3 ag confirm=53;GAL4-VP16 luc=64
O=C(c1cc(F)ccc1F)N(Cc1ccccn1)CC1CCCO1 (stereo not given)	/	-2	/	0	/	/	/	/
O=C(c1[nH]ncc1-c1ccccc1)C1CO1 (stereo not given)	-5	3	-1	0	-16	3	/	/
OCc1cn(-c2ccccc2)nc1-c1cc2ccccc2o1	2	12*	4.7*	5.8*	-98	-2	15*	12*	SMARCA2 act conf=4;GAL4-VP16 Luc=8.6*
C[C@H]1COc2c3ccc(I)cc3nn21	/	1	/	2	/	/	/	/
CC(C)(C)n1cnc2cc(NC(=O)c3ccc(Cl)cc3)ccc21	-2	3	4	3	-194	-2	/	/
O=C(C1=C(O)C(=O)N(c2nccs2)C1c1ccccc1)c1cc2ccccc2o1 (stereo not given)	-4	14*	3	1	66	7	/	/	NR2E3 ag confirm=95*;GAL4-VP16 luc=71*;SMARCA2 act conf=-1;GAL4-VP16 Luc=3
CC(=O)Nc1cccc(-c2cccc3nccn23)c1	/	11*	/	5.4*	-38	/	5.6*	3.7*	SMARCA2 act conf=8.9*;GAL4-VP16 Luc=7.7*
COc1cccc(C(=O)Nc2nnc(C(C)C)s2)c1	7	-1	0	4.8*	-89	0	9.0*	3.1*
CN(C)c1ncnc2c1nnn2C1OC(CO)C(O)C1O (stereo not given)	/	13*	0	0	89*	/	/	/	NR2E3 ag confirm=-9;GAL4-VP16 luc=61;SMARCA2 act conf=17*;GAL4-VP16 Luc=-3
CCc1ccc(NCc2nc3ccccc3c(=O)[nH]2)cc1	0	8.3*	0	5.1*	-102	0	14*	9.3*	SMARCA2 act conf=11*;GAL4-VP16 Luc=14*
O=C(Cn1c(=O)c2sccc2n(Cc2ccc([N+](=O)[O-])cc2)c1=O)NCCc1ccccc1	-7	10*	3	0	18	-2	/	/	SMARCA2 act conf=-6;GAL4-VP16 Luc=0
CCCCNCc1nc2ccccc2c(=O)[nH]1	-5	5	-1	0	-18	-1	/	/
Cc1ccccc1N=Nc1c(C)[nH]n(C(N)=S)c1=O	-1	14*	-2	0	58	-5	/	/	NR2E3 ag confirm=0;GAL4-VP16 luc=-7;SMARCA2 act conf=0;GAL4-VP16 Luc=2
Cc1ccnc(NC(=O)CCCOc2cc(=O)n(C)c3ccccc23)c1	-3	22*!	7.0*	0	58	1	/	/	NR2E3 ag confirm=73*;GAL4-VP16 luc=28;SMARCA2 act conf=9.1*;GAL4-VP16 Luc=0
S=C(NCc1ccc(Cl)cc1)Nc1ccncc1	-1	-5	-2	-11	100*	1	/	/	NR2E3 ag confirm=84*;GAL4-VP16 luc=81*
CN(C)c1cccc(CNC(=O)c2csc([C@@H]3O[C@H](CO)[C@@H](O)[C@H]3O)n2)c1	/	8.3*	/	0	-27	/	/	/	SMARCA2 act conf=-4;GAL4-VP16 Luc=0
C#CCCN([C@@H](CC(C)C)C(=O)OC)S(=O)(=O)c1ccc(F)cc1Br	/	-4	/	-2	/	/	/	/
Cn1nnnc1Sc1ncnc2scc(-c3ccccc3Br)c12	7	0	-3	-2	64	3	/	/	NR2E3 ag confirm=27;GAL4-VP16 luc=59
COc1ccc(C(O)c2nc(-c3ccncc3)cs2)cc1 (stereo not given)	/	-6	/	-2	63	/	/	/	NR2E3 ag confirm=68;GAL4-VP16 luc=66
CC(=O)NCc1ccc(-c2nc3ccccc3s2)cc1	10	3	1	6.9*	-102	2	16*	6.7*
SMILES	GASC-1 inh	SMARCA2 activ	DAX1 inh-1	DAX1 inh-2	NR2E3 ag-1	NR2E3 ag-2	DAX1 conf	SF1 mutant ctr	others
CC[C@H](CCC(=O)N(c1ccccc1)c1ccccc1)c1ccc(C)cc1	/	-5	/	-1	/	/	/	/
COc1cc(NC(=O)c2ccccc2-n2cnnn2)cc(OC)c1	3	-2	0	-1	-2	-2	/	/
Clc1ccc2nc(-c3ccccn3)c(Nc3ccc4c(c3)OCO4)n2c1	-9	7	-2	1	52	2	/	/	NR2E3 ag confirm=-66;GAL4-VP16 luc=-87
COc1ccccc1C(=O)CSc1nnc(-c2ccncc2)n1-c1ccc(Cl)cc1	/	-3	/	-1	/	/	/	/
COC(=O)[C@]12C[C@H](CC(=O)NCCc3ccccc3OC)C(=O)N(CCc3ccc(OC)c(OC)c3)C1=C[C@H](C(C)C)O[C@@H]2C1CC1	/	-3	/	-1	/	/	/	/
COc1ccc(C(=O)NC2=Nc3ccccc3N=C(C)C2c2ccccc2)cc1 (stereo not given)	6	-1	18*	9.6*	-155	-1	23*	19*
O=C1C2C3C=CC(C3)C2C(=O)N1c1ccc(Cc2ccncc2)cc1 (stereo not given)	8	-3	-1	-2	52	3	/	/	NR2E3 ag confirm=12;GAL4-VP16 luc=34
O=C(/C=C\Nc1ccc2c(c1)OCO2)c1cccs1	18	10*	-1	9.0*	-135	-5	12*	0	SMARCA2 act conf=9.8*;GAL4-VP16 Luc=5
COC(=O)c1ccc(NC(=S)N2CCN(CCO)CC2)cc1	2	-2	-1	0	-13	8	/	/
O=C(Cn1c(=O)c2sccc2n(Cc2cccc([N+](=O)[O-])c2)c1=O)NCCc1ccccc1	-8	-2	-2	0	-7	-1	/	/

Source: PubChem BioAssay
